Experimental data gathered from unrelated publications.
Lines come from different studies, so protocols differ.
Target: Bone morphogenetic protein receptor type-2 (BMPR2, Homo sapiens, UniProt Q13873)
Sequence (Q13873 27-1038, as in one of the studies): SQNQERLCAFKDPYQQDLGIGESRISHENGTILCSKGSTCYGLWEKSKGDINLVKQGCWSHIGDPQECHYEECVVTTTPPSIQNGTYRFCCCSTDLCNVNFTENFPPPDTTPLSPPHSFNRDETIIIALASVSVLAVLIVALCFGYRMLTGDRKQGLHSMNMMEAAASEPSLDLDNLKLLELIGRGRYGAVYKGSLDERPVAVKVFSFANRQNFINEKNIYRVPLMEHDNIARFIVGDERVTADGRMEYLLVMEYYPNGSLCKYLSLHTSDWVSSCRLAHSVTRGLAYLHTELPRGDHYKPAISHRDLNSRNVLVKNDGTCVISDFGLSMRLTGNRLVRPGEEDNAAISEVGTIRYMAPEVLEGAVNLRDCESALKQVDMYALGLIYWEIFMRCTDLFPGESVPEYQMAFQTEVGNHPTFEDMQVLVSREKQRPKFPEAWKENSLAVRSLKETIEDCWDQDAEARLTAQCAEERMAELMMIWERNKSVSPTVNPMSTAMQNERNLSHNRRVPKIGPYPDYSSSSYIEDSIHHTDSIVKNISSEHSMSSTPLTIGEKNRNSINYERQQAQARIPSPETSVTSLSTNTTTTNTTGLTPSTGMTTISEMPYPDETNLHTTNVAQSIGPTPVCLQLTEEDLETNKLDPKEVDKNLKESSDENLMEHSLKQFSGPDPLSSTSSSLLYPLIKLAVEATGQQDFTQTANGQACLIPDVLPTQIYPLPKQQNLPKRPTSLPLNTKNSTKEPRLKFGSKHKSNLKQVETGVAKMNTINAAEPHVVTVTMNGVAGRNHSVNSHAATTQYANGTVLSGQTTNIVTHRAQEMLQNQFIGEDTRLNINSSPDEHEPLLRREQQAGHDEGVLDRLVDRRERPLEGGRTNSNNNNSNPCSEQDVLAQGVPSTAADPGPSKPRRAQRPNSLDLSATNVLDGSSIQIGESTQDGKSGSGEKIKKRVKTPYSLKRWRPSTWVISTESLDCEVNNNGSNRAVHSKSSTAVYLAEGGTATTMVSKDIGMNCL

| SMILES | read-out | method | tested at | remaining binding [%] |
| --- | --- | --- | --- | --- |
| C[C@@H]1CN(c2cc(-c3nn(C)c4ccc(OC5(C)CC5)cc34)ncn2)C[C@H](C)O1 | cell-free assay | competition with immobilised ligand | 1 µM | 54 |
| COc1ncc2cc3ccccc3nc2c1C#N | cell-free assay | competition with immobilised ligand | 5 µM | 100 |
| CCN1CCN(Cc2ccc(C(=O)Nc3ccc(C)c(Oc4ccc5c(c4)CC(=O)N5)c3)cc2C(F)(F)F)CC1 | binding | competition with immobilised ligand | 1 µM | 100 |
| N[C@@H]1CCN(c2nccc(-c3cnn4ncccc34)n2)C1 | binding | – | 1 µM | 100 |
| Nc1ncc2c(n1)-c1c([nH]c3ccc(C#CC4CC4)cc13)CCCC2 | binding | competition with immobilised ligand | 1 µM | 96 |
| CS(=O)(=O)N1CCCC(NC(=O)[C@H](CCC2CCCCC2)NC(=O)c2ccc(CNC(=O)c3cnc4ccccn34)cc2)C1 (stereo partly drawn) | cell-free assay | competition with immobilised ligand | 0.1 µM | 100 |
| C[C@@H]1CN(c2ccc3ncc(-c4ccc5[nH]nc(C6CC6)c5c4)n3n2)C[C@H](C)O1 | binding | competition with immobilised ligand | 0.5 µM | 56 |
| O=C(NCC1CCOCC1)c1n[nH]cc1NC(=O)c1c(F)cccc1F | binding | competition with immobilised ligand | 1 µM | 86 |
| COc1cnc(Nc2cccc(S(N)(=O)=O)c2)nc1N1CCN(c2ccccc2)C(=O)C1 | binding | competition with immobilised ligand | 1 µM | 0 |
| CC(=O)N1CCC(c2ccc(C(=O)NC3=NCCN3)cc2C(F)(F)F)CC1 | cell-free assay | competition with immobilised ligand | 1 µM | 100 |
| C[C@H]1CCN(c2nccc(-c3cnn4ncccc34)n2)C1 | binding | – | 1 µM | 97 |
| O=C(NCCCN1CCOCC1)c1ccc(Nc2nccc(-c3cc4ccccc4s3)n2)cc1 | binding | competition with immobilised ligand | 1 µM | 66 |
| COc1cccc(CNC(=O)c2nc3scc(COCc4ccc(C(=O)O)cc4)c3c(=O)[nH]2)c1 | cell-free assay | competition with immobilised ligand | 1 µM | 71.8 |
| Cc1cnc(Nc2ccc(C(=O)N3CCC(N4CCCC4)CC3)cc2)nc1-c1cc2ccccc2s1 | binding | competition with immobilised ligand | 1 µM | 25 |
| CN(C)c1ncc(F)c(-c2cnn3ncccc23)n1 | binding | – | 1 µM | 74 |
| O=C(c1ccc(Nc2nccc(-c3cc4ccccc4s3)n2)cc1)N1CCC(N2CCCC2)CC1 | binding | competition with immobilised ligand | 1 µM | 67 |
| F[C@@H]1CCN(c2nccc(-c3cnn4ncccc34)n2)C1 | binding | – | 1 µM | 100 |
| O=C(NCc1ncc(C(F)(F)F)cc1Cl)c1ccc2c(c1)C1(CCS(=O)(=O)CC1)[C@H](C1CC1)N2S(=O)(=O)c1ccc(F)cc1 | cell-free assay | competition with immobilised ligand | 1 µM | 80 |
| c1cnn2ncc(-c3ccnc(N4CCC45COC5)n3)c2c1 | binding | – | 1 µM | 68 |
| CNCc1ccccc1-c1csc([C@@H](C)Nc2nc(C)nc3cc(OC)c(OC)cc23)c1 | cell-free assay | competition with immobilised ligand | 1 µM | 100 |
| CN(CCCC(F)(F)F)c1nccc(-c2cnn3ncccc23)n1 | binding | – | 1 µM | 97 |
| CCOC(=O)c1cc2cc(-c3cc(C(=O)NCc4ccc(C(=O)O)cc4)nn3C)ccc2[nH]1 | cell-free assay | competition with immobilised ligand | 0.1 µM | 82 |
| CN(C)c1nccc(-c2cnc3ncccn23)n1 | binding | – | 1 µM | 67 |
| FC(F)(F)Oc1cccc(-c2cnc3ccc(-c4ccncc4)nn23)c1 | cell-free assay | competition with immobilised ligand | 5 µM | 56 |
